This is an account of results in ChEMBL document CHEMBL1123827, “Alpha 2-adrenergic agonists/antagonists: the synthesis and structure-activity relationships of a series of indolin-2-yl and tetrahydroquinolin-2-yl imidazolines” (J Med Chem, 1987).

SMILES strings stand for the structures. Bounds are passed on as bounds.

Assay [1] has as its target T1, Adrenergic receptor alpha-2 (Rattus norvegicus) (UniProt P22086+P19328+P22909). Put plainly: The compound was evaluated for the alpha-2 adrenergic receptor antagonistic activity in rat vas deferens vs clonidine; i = the compound contracted the tissue at 100 nM. Type of assay: functional, tissue-based. Conditions: filed as agonist. The essentials:
(§1)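 Vasa deferentia from Sprague-Dawley rats (180–250 g) mounted between platinum ring electrodes at 1 g resting tension in oxygenated Krebs at 37 °C. Single-pulse electrical stimulation (1 ms, 0.15 Hz, lowest voltage giving maximal contraction).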

Assay [2] concerns the target T2, Adrenergic receptor alpha-2 (Rattus norvegicus, UniProt P22086+P19328+P22909).
T2 sequence (P22086 whole entry): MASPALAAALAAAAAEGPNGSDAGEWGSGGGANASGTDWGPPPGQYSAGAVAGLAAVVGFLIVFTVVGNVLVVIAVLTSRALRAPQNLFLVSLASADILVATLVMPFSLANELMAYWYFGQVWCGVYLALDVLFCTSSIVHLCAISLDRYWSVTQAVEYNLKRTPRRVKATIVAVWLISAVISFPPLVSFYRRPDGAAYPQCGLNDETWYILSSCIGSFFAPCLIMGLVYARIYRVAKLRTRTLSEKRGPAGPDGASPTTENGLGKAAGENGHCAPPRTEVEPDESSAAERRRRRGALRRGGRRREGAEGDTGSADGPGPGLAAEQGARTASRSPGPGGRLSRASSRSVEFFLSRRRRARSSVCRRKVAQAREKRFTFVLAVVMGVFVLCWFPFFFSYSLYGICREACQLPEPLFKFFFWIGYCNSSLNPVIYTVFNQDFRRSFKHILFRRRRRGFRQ
T2 sequence (P19328 whole entry): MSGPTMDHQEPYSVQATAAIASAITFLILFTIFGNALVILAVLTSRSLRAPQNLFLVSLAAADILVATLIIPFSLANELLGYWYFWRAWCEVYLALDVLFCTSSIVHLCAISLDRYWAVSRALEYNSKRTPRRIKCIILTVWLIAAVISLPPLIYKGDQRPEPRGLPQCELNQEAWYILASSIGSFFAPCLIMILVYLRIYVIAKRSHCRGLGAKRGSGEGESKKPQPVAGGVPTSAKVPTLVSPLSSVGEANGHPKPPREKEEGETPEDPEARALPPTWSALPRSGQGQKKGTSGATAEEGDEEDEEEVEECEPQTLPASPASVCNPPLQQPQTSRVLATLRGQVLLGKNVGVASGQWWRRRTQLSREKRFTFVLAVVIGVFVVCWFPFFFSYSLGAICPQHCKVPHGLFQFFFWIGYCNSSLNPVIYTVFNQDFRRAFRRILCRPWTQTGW
T2 sequence (P22909 whole entry): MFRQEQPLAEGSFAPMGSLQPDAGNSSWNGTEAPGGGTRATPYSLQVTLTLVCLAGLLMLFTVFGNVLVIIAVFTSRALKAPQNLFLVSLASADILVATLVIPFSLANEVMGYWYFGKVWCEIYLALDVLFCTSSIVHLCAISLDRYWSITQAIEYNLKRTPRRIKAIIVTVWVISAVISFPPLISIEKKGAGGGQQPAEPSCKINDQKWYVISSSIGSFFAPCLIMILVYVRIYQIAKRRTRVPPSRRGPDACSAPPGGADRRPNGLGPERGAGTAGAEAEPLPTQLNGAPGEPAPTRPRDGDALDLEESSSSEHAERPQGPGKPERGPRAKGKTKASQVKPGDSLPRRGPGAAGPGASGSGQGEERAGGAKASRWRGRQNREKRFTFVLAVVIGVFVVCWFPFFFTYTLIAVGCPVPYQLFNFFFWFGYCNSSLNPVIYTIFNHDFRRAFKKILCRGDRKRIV
The experiment in a line: Binding affinity against alpha-2 adrenergic receptor was determined by the displacement of [3H]clonidine from rat brain cortical membranes. The assay is classed as cell membranes, Membrane.

Assay [3] deals with T2, Adrenergic receptor alpha-2. Put plainly: Alpha-2 adrenergic receptor antagonistic activity in rat vas deferens vs clonidine. The assay is classed as functional, tissue-based.
For assay [4] the target is unchanged. Put plainly: Alpha-2 adrenergic receptor antagonistic activity in rat vas deferens vs clonidin. The assay is classed as functional, tissue-based. The essentials:
as §1

The next assay concerns Mus musculus. The experiment in a line: Antagonistic activity against clonidine-induced antinociception in mouse after po administration. Type of assay: functional. Summed up: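 Swiss Webster mice (18–24 g), 10 per treatment. Test compound was given orally in 0.9% NaCl at 10 mL/kg. […] Mice were observed 5–10 min after PPQ, and those writhing at least 3 times were counted as percent reversal.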

Assay [5] has as its target T2, Adrenergic receptor alpha-2. Put plainly: Alpha-2 adrenergic receptor agonistic activity in rat vas deferens.
For assay [6] the target is unchanged. Put plainly: The compound was evaluated for the alpha-2 adrenergic receptor antagonistic activity in rat vas deferens vs clonidin. The assay is classed as functional, tissue-based. Summed up: as §1
Assay [7] addresses T1, Adrenergic receptor alpha-2 (Rattus norvegicus). Put plainly: The compound was evaluated for the alpha-2 adrenergic receptor antagonistic activity in rat vas deferens vs clonidin; l = compound contracted the tissue at 100nM, which is an alpha-1 agonist like response. The assay is classed as functional, tissue-based. Conditions: filed as agonist.

Broadly, the pA2 is a measure of antagonist potency on a negative log scale. Usually Ki stands for a dissociation constant, usually derived from enzyme kinetics or from competition with a known ligand. Low values mean a stronger hold on the target, high ones a looser hold on the target. With `c1ccc(N2c3ccccc3CC2C2=NCCN2)cc1` (stereo not given), the pA2 entry in assay [1] was “Agonist”. In assay [2], this compound yielded a Ki of 4.2 nM.

For `Cn1c(C2=NCCN2)cc2ccccc21`, the pA2 in assay [3] was more than 6. Further, the Ki in assay [2] is given as more than 1000 nM.

By ED50 is commonly meant the midpoint of the dose-response relation. Turning to `CCN1c2ccccc2CC1C1=NCCN1` (stereo not given), in assay [4], the pA2 worked out at 8.91. The compound further yielded a Ki in assay [2] of 0.91 nM. Also, the ED50 with Mus musculus is 2.6 mg/kg.

In assay [4], `CCCN1c2ccccc2CC1C1=NCCN1` (stereo not given) returned a pA2 of 8.76. In addition, the Ki in assay [2] was 1.93 nM. The 50% effect level in the assay with Mus musculus (ED50) was put at a dose of 100 mg/kg.

One may read the IC50 as the concentration that inhibits the measured activity by half. The low end stands for higher potency, the high end for lower potency. As to `C[C@H]1c2ccccc2N(C)[C@@H]1C1=NCCN1`, in assay [4], the pA2 is 6.96. In assay [2], this compound had a Ki of 72.3 nM. Besides, the IC50 in assay [5] is reported as more than 1000 nM.

Compound `c1ccc(CCN2c3ccccc3CC2C2=NCCN2)cc1` (stereo not given) had a Ki in assay [2] of 6 nM. Further, the ED50 in the assay on Mus musculus was 6 mg/kg.

On to `CN1c2ccccc2CCC1C1=NCCN1` (stereo not given), for which the pA2 in assay [4] is listed as 8.13. In assay [2], the inhibition constant (Ki) is on record as 1.52 nM.

Take `CN1c2ccc(Cl)cc2CC1C1=NCCN1` (stereo not given): in assay [4], the pA2 is listed as 8.56. In assay [2], this compound showed a Ki of 1.9 nM.

For `C[C@@H]1c2ccccc2N(C)[C@@H]1C1=NCCN1`, in assay [6], the pA2 is reported as less than 6. The same compound came in with a Ki in assay [2] of 6.9 nM. Also, the ED50 in the assay on Mus musculus is more than 300 mg/kg. For the same compound, the IC50 in assay [5] is given as 3.29 nM.

`Cn1c(CC2=NCCN2)cc2ccccc21` gave a pA2 in assay [3] of 7.48. This compound also had a Ki in assay [2] of 46.7 nM. In addition, the ED50 in the assay with Mus musculus was 100 mg/kg.

Compound `c1ccc(CN2c3ccccc3CC2C2=NCCN2)cc1` (stereo not given) yielded a pA2 in assay [4] of 7.93. Also, in assay [2], the Ki was determined as 2.3 nM. Besides, the ED50 in the assay with Mus musculus was determined as 7 mg/kg.

In assay [3], `c1ccc2c(c1)CC(C1=NCCN1)N2` (stereo not given) had a pA2 of 8.16. Further, in assay [2], the Ki stood at 2.11 nM.

`COC(=O)[C@@H]1[C@H]2C[C@H]3c4[nH]c5ccccc5c4CCN3C[C@@H]2CC[C@@H]1O` [YOHIMBINE] returned an ED50 in the assay on Mus musculus of 0.6 mg/kg.

As to `c1ccc2c(c1)CCN2C1=NCCN1`, in assay [2], the Ki was more than 1000 nM.

The compound `CN1c2ccccc2CC1CC1=NCCN1` (stereo not given) came in with a pA2 in assay [3] of less than 6. Further, the Ki in assay [2] was determined as 355 nM.

With `C[C@@H]1Cc2ccccc2N[C@@H]1C1=NCCN1`, the pA2 in assay [4] is less than 6. In assay [2], this compound gave an inhibition constant (Ki) of more than 1000 nM. Moreover, the IC50 in assay [5] was more than 1000 nM.

With `c1ccc2c(c1)OCC(C1=NCCN1)O2` (stereo not given) [IDAZOXAN], the ED50 with Mus musculus worked out at 1.6 mg/kg.

Take `CN1c2ccccc2C[C@@]1(C)C1=NCCN1`: the pA2 in assay [6] turned out to be 7.55. The compound also displayed a Ki in assay [2] of 3.4 nM. The IC50 in assay [5] is given as more than 300 nM.

For `CN1c2c(Cl)cccc2CC1C1=NCCN1` (stereo not given), in assay [6], the pA2 was 8.8. Also, the Ki in assay [2] worked out at 0.72 nM. For the same compound, in the assay with Mus musculus, the ED50 came out at 0.1 mg/kg.

As to `C[C@@H]1Cc2ccccc2N(C)[C@@H]1C1=NCCN1`, in assay [4], the pA2 is 5.88. Further, the Ki in assay [2] is given as 719 nM.

For the compound `CN1c2ccc(Cc3ccccc3)cc2CC1C1=NCCN1` (stereo not given), the pA2 in assay [4] was determined as 7.59. In assay [2], the Ki is 53.6 nM. Further, the ED50 in the assay with Mus musculus is more than 100 mg/kg.

For the compound `CN(CC1=NCCN1)c1ccccc1`, in assay [7], the pA2 result is “Agonist”. In assay [2], the Ki is given as 3.9 nM.

As to `CCOCCN1c2ccccc2CC1C1=NCCN1` (stereo not given), in assay [3], the pA2 is given as 7.81. The compound also yielded a Ki in assay [2] of 26 nM. In the assay on Mus musculus, this compound came in with an ED50 of 20.5 mg/kg.

With `C=CC[C@@]1(C2=NCCN2)Cc2ccccc2N1C`, the pA2 in assay [6] amounted to 6.96. The same compound returned a Ki in assay [2] of 77 nM. This compound also showed an IC50 in assay [5] of more than 1000 nM.

On to `c1ccc2c(c1)CCC(C1=NCCN1)N2` (stereo not given), for which the pA2 in assay [4] turned out to be 8.03. This compound showed a Ki in assay [2] of 13.8 nM.

`CCCCN1c2ccccc2CC1C1=NCCN1` (stereo not given): in assay [3], the pA2 was 8.8. The compound further came in with a Ki in assay [2] of 3.5 nM. Further, the ED50 in the assay with Mus musculus is 4 mg/kg.

`CC(C)N(C[C@@]1(C2=NCCN2)Cc2ccccc2N1C)C(C)C` came in with a Ki in assay [2] of 25.1 nM. This compound came in with an IC50 in assay [5] of 94.8 nM.

In assay [4], `CN1c2c(Cl)cc(Cl)cc2CC1C1=NCCN1` (stereo not given) yielded a pA2 of 8. Moreover, in assay [2], the Ki came to 12.3 nM.

The compound `CCC[C@@]1(C2=NCCN2)Cc2ccccc2N1C` yielded a pA2 in assay [4] of 6.6. The same compound displayed a Ki in assay [2] of 260 nM. The compound further showed an IC50 in assay [5] of more than 1000 nM.
